Reference: ChEMBL document CHEMBL4257495, “Crystallomycin revisited after 60 years: aspartocins B and C” (2018)
In brackets after ≈: the same amount, converted by molar mass. Activity calls are given as the source filed them. The rule behind the calls is not given here.

How the values were obtained:
Staphylococcus aureus [1] = experiment: Antibacterial activity against Staphylococcus aureus ATCC 29213 by broth microdilution method; type: functional
How it was run: (§1)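 MIC by broth microdilution following CLSI guidelines, run in medium without added Ca2+ and with Ca2+ ions supplemented (level not given). Reference strains came from the Tarasevich State Research Institution collection of pathogenic microorganisms. Clinical MRSA/MRSE isolates came from the Russia Research Institute for Antibiotics Culture Collection.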

Staphylococcus aureus [2] = experiment: Antibacterial activity against methicillin-resistant Staphylococcus aureus 86 by broth microdilution method; type: functional; how it was run: as §1
Staphylococcus aureus [3] = experiment: Antibacterial activity against methicillin-resistant Staphylococcus aureus 88 by broth microdilution method; type: functional; how it was run: as §1
Staphylococcus aureus [4] = experiment: Antibacterial activity against methicillin-resistant Staphylococcus aureus 71001 by broth microdilution method; type: functional; how it was run: as §1
Staphylococcus aureus [5] = experiment: Antibacterial activity against methicillin-resistant Staphylococcus aureus 20450 by broth microdilution method; type: functional; how it was run: as §1
[6] = test system: Staphylococcus epidermidis; experiment: Antibacterial activity against methicillin-resistant Staphylococcus epidermidis C2001 by broth microdilution method; type: functional; how it was run: as §1
[7] = test system: Staphylococcus epidermidis; experiment: Antibacterial activity against methicillin-resistant Staphylococcus epidermidis 004-T1 by broth microdilution method; type: functional; how it was run: as §1
Staphylococcus aureus [8] = experiment: Antibacterial activity against Staphylococcus aureus ATCC 29213 in presence of Ca2+ by broth microdilution method; type: functional; how it was run: as §1
Staphylococcus aureus [9] = experiment: Antibacterial activity against methicillin-resistant Staphylococcus aureus 86 in presence of Ca2+ by broth microdilution method; type: functional; how it was run: as §1
Staphylococcus aureus [10] = experiment: Antibacterial activity against methicillin-resistant Staphylococcus aureus 88 in presence of Ca2+ by broth microdilution method; type: functional; how it was run: as §1
Staphylococcus aureus [11] = experiment: Antibacterial activity against methicillin-resistant Staphylococcus aureus 71001 in presence of Ca2+ by broth microdilution method; type: functional; how it was run: as §1
Staphylococcus aureus [12] = experiment: Antibacterial activity against methicillin-resistant Staphylococcus aureus 20450 in presence of Ca2+ by broth microdilution method; type: functional; how it was run: as §1
Staphylococcus aureus [13] = experiment: Antibacterial activity against methicillin-resistant Staphylococcus aureus 17 in presence of Ca2+ by broth microdilution method; type: functional; how it was run: as §1
[14] = test system: Staphylococcus epidermidis; experiment: Antibacterial activity against methicillin-resistant Staphylococcus epidermidis C2001 in presence of Ca2+ by broth microdilution method; type: functional; how it was run: as §1
[15] = test system: Staphylococcus epidermidis; experiment: Antibacterial activity against methicillin-resistant Staphylococcus epidermidis 004-T1 in presence of Ca2+ by broth microdilution method; type: functional; how it was run: as §1
[16] = test system: Staphylococcus epidermidis; experiment: Antibacterial activity against methicillin-resistant Staphylococcus epidermidis 20459 in presence of Ca2+ by broth microdilution method; type: functional; how it was run: as §1
Enterococcus faecalis [17] = experiment: Antibacterial activity against Enterococcus faecalis ATCC 29212 in presence of Ca2+ by broth microdilution method; type: functional
Enterococcus gallinarum [18] = experiment: Antibacterial activity against Enterococcus gallinarum VP4147 in presence of Ca2+ by broth microdilution method; type: functional
Escherichia coli = experiment: Antibacterial activity against Escherichia coli ATCC 25922; type: functional, organism-based; how it was run: as §1
Aspergillus niger = experiment: Antifungal activity against Aspergillus niger ATCC 16404; type: functional, organism-based
Candida albicans = experiment: Antifungal activity against Candida albicans ATCC 14053; type: functional, organism-based
Staphylococcus aureus [19] = experiment: Ratio of MIC for Staphylococcus aureus ATCC 29213 in absence of Ca2+ to MIC for Staphylococcus aureus ATCC 29213 in presence of Ca2+; type: functional
[20] = test system: Staphylococcus epidermidis; experiment: Ratio of MIC for methicillin-resistant Staphylococcus epidermidis C2001 in absence of Ca2+ to MIC for methicillin-resistant Staphylococcus epidermidis C2001 in presence of Ca2+; type: functional
[21] = test system: Staphylococcus epidermidis; experiment: Ratio of MIC for methicillin-resistant Staphylococcus epidermidis 004-T1 in absence of Ca2+ to MIC for methicillin-resistant Staphylococcus epidermidis 004-T1 in presence of Ca2+; type: functional
Staphylococcus aureus [22] = experiment: Antibacterial activity against methicillin-resistant Staphylococcus aureus 17 by broth microdilution method; type: functional; how it was run: as §1
[23] = test system: Staphylococcus epidermidis; experiment: Antibacterial activity against methicillin-resistant Staphylococcus epidermidis 20459 by broth microdilution method; type: functional; how it was run: as §1
Enterococcus faecalis [24] = experiment: Antibacterial activity against Enterococcus faecalis ATCC 29212 by broth microdilution method; type: functional; how it was run: as §1
Enterococcus gallinarum [25] = experiment: Antibacterial activity against Enterococcus gallinarum VP4147 by broth microdilution method; type: functional
Enterococcus faecalis [26] = experiment: Ratio of MIC for Enterococcus faecalis ATCC 29212 in absence of Ca2+ to MIC for Enterococcus faecalis ATCC 29212 in presence of Ca2+; type: functional
Enterococcus gallinarum [27] = experiment: Ratio of MIC for Enterococcus gallinarum VP4147 in absence of Ca2+ to MIC for Enterococcus gallinarum VP4147 in presence of Ca2+; type: functional

SMILES | MIC (Staphylococcus aureus [1]) [µg/mL] | MIC (Staphylococcus aureus [2]) [µg/mL] | MIC (Staphylococcus aureus [3]) [µg/mL] | MIC (Staphylococcus aureus [4]) [µg/mL] | MIC (Staphylococcus aureus [5]) [µg/mL] | MIC [6] [µg/mL] | MIC [7] [µg/mL] | MIC (Staphylococcus aureus [8]) [µg/mL] | MIC (Staphylococcus aureus [9]) [µg/mL] | MIC (Staphylococcus aureus [10]) [µg/mL] | MIC (Staphylococcus aureus [11]) [µg/mL] | MIC (Staphylococcus aureus [12]) [µg/mL] | MIC (Staphylococcus aureus [13]) [µg/mL] | MIC [14] [µg/mL] | MIC [15] [µg/mL] | MIC [16] [µg/mL] | MIC (Enterococcus faecalis [17]) [µg/mL] | MIC (Enterococcus gallinarum [18]) [µg/mL] | Activity (Escherichia coli) | Activity (Aspergillus niger) | further results
CC(C)CCCCCCC/C=C/CC(=O)N[C@@H](CC(=O)O)C(=O)N[C@@H]1C(=O)N2CCCC[C@@H]2C(=O)N[C@@H]([C@H](C)C(=O)O)C(=O)N[C@@H](CC(=O)O)C(=O)NCC(=O)N[C@@H](CC(=O)O)C(=O)NCC(=O)N[C@H](C(C)N)C(=O)N[C@@H](C(C)C)C(=O)N2CCC[C@H]2C(=O)N[C@@H]1C (some centres undefined) | 16 (≈ 12.3 µM) | 16 (≈ 12.3 µM) | 16 (≈ 12.3 µM) | 16 (≈ 12.3 µM) | 16 (≈ 12.3 µM) | 16 (≈ 12.3 µM) | 32 (≈ 24.5 µM) | 4 | 4 | 4 | 4 | 2 | 4 | 4 | 4 | 4 | 8 | 4 to 8 | inactive | inactive | Activity (Candida albicans): inactive; Ratio (Staphylococcus aureus [19]): 2 - 8; Ratio [20]: 2 - 8; Ratio [21]: 2 - 8
CCCCCCCCCC(=O)N[C@@H](Cc1c[nH]c2ccccc12)C(=O)N[C@@H](CC(N)=O)C(=O)N[C@@H](CC(=O)O)C(=O)N[C@@H]1C(=O)NCC(=O)N[C@@H](CCCN)C(=O)N[C@@H](CC(=O)O)C(=O)N[C@H](C)C(=O)N[C@@H](CC(=O)O)C(=O)NCC(=O)N[C@H](CO)C(=O)N[C@@H]([C@H](C)CC(=O)O)C(=O)N[C@@H](CC(=O)c2ccccc2N)C(=O)O[C@@H]1C [DAPTOMYCIN] | 0.5 (≈ 0.309 µM) | 1 (≈ 0.617 µM) | 0.5 to 1 (≈ 0.309 to 0.617 µM) | 0.5 to 1 (≈ 0.309 to 0.617 µM) | 1 (≈ 0.617 µM) | 1 (≈ 0.617 µM) | 1 (≈ 0.617 µM) |  |  |  |  |  |  |  |  |  |  |  |  |  | MIC (Staphylococcus aureus [22]): 2 µg/mL (≈ 1.23 µM); MIC [23]: 1 µg/mL (≈ 0.617 µM); MIC (Enterococcus faecalis [24]): 4 µg/mL (≈ 2.47 µM); MIC (Enterococcus gallinarum [25]): 8 µg/mL (≈ 4.94 µM)
CCC(C)CCCCCCC/C=C\CC(=O)N[C@@H](CC(=O)O)C(=O)N[C@@H]1C(=O)N2CCCC[C@@H]2C(=O)N[C@@H]([C@H](C)C(=O)O)C(=O)N[C@@H](CC(=O)O)C(=O)NCC(=O)N[C@@H](CC(=O)O)C(=O)NCC(=O)N[C@H](C(C)N)C(=O)N[C@@H](C(C)C)C(=O)N2CCC[C@H]2C(=O)N[C@@H]1C (some centres undefined) | 4 to 8 (≈ 3.03 to 6.07 µM) | 8 (≈ 6.07 µM) | 8 (≈ 6.07 µM) | 8 (≈ 6.07 µM) | 8 (≈ 6.07 µM) | 4 to 8 (≈ 3.03 to 6.07 µM) | 16 (≈ 12.1 µM) | 2 | 2 | 2 | 2 | 1 to 2 | 4 | 2 | 4 | 4 | 8 | 4 to 8 | inactive | inactive | MIC (Staphylococcus aureus [22]): 8 µg/mL (≈ 6.07 µM); MIC (Enterococcus faecalis [24]): 16 µg/mL (≈ 12.1 µM); MIC (Enterococcus gallinarum [25]): 16 µg/mL (≈ 12.1 µM); Activity (Candida albicans): inactive; Ratio (Staphylococcus aureus [19]): 2 - 8; Ratio [20]: 2 - 8; Ratio [21]: 2 - 8; Ratio (Enterococcus faecalis [26]): 2 - 8; Ratio (Enterococcus gallinarum [27]): 2 - 8
